Calb FLC: C. albicans growth modulation with fluconazole. C. albicans CaCi-2 (fluconazole-resistant clinical isolate) + fluconazole, Alamar Blue growth, 48 h. growth inhibition, % (test concentration not listed). 0.57% of 300,000 active. AID 1979;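 active means growth inhibition above about 58% in most replicates, limit read from the data, passing the limit was not always enough; inconclusive means exactly half the replicates above a set limit; inactive means most replicates below a set limit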;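 further: all wells also contain fluconazole at 8 µg/ml as a sub-toxic cotreatment; 0% = median of DMSO wells and 100% = median of geldanamycin control wells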
Beta apoptosis: blocks beta cell apoptosis | INS-1E cytokine-induced death, ATP luminescence, 48 h; percent of positive-control rescue, neutral wells zero | protection from apoptosis, % (no concentration beside the values) | 0.8% of 300,000 active | AID 435005;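 active means Every replicate reaches about 75%, or at least half do and their mean reaches it too, limit read from the data; inconclusive means At least half of replicates reach the limit but their mean does not; inactive means Under half of replicates reach the limit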;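 further: 0% = cytokine-treated negative control wells and 100% = positive control rescue; higher means more ATP so stronger rescue from cytokine killing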
CSC inhib: blocks cancer stem cells | cancer stem cell-like cells viability, luminescence | inhibition, % at 7.5 µM | 1.1% of 300,000 active; in the data active means inhibition above about 75%; inconclusive means no clear call, values can overlap the other calls; tested in HMLE shEcad cells
Bfl-1 A1 inh: inhibitors of the anti-apoptotic protein A1, read as caspase activation. MEF A1-2A-BIM cells, Caspase-Glo 3/7 luminescence, 3 h; percent of clofoctol response, vehicle zero. caspase activation, % (test concentration not listed). 0.066% of 330,000 active. AID 2462;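 active means over half of replicate activation scores above 10%, or exactly half above 10 with the replicate mean above 10; inconclusive means replicate mean below 10 yet half the replicates above 10; inactive means over half of replicates below 10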
H9c2 TAG inh: reduces triacylglycerol accumulation in H9c2 cells; Nile Red lipid (TAG) fluorescence; cells loaded with 200 µM oleic acid; inhibition, % at 12.5 µM; 0.66% of 230,000 active; AID 651582;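 active means pattern-corrected inhibition of lipid staining of at least 50% with the nuclear-stain viability signal not falling by more than 50%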;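 further: 0% = DMSO wells and 100% = triacsin C control wells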
T cruzi repl: T. cruzi replication inhibition | inhibition, % (no concentration beside the values) | 1.4% of 300,000 active | T. cruzi beta-gal in NIH3T3, luminescence, 90 h | AID 1885;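 active means mean inhibition across valid replicates above about 55%, limit read from the data; inconclusive means mean below that limit but half or more replicates reach it; inactive means mean below it, under half of replicates reach it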;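 further: signal also drops with host cell toxicity which is not excluded here; 0% = plate median of DMSO wells and 100% = zero luminescence signal; higher percent means less beta-gal luminescence so fewer parasites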
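System: mouse NIH/3T3 fibroblasts infected with β-gal-expressing T. cruzi Tulahuen C4 / Input: NIH/3T3 cells, 5,000 per well / Buffer or medium: Low-serum DMEM with 2% FBS / Probe or stimulus: 5000 reporter trypomastigotes per well / Schedule: ≥90 h infection period, 3 h prior cell attachment / Measured by: GalScreen luminescence, 60 min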
* marks the source's active call; other numbers are inactive results; ? = inconclusive; . = no result given. Most compounds without a hit are left out; they make up all but 3.1% or so of the library.

SMILES | Calb FLC | Beta apoptosis | CSC inhib | Bfl-1 A1 inh | H9c2 TAG inh | T cruzi repl
O=C(CN1CCOCC1)N/N=C/c1ccco1 | 3 | . | 15 | 0 | . | -14
CCN(CC)S(=O)(=O)c1ccc(O)c(C(=O)OCC(=O)N2c3ccccc3CC2C)c1 (stereo unspecified) | 4 | -8 | -5 | 0 | -8 | -7
C=CCN(C(=O)CCc1ccccc1OC)c1nc(-c2ccc(S(C)(=O)=O)cc2)cs1 | 0 | . | 41 | 1 | . | 66*
COc1ccccc1NS(=O)(=O)c1cc(NC(=O)Nc2ccc(Cl)cc2Cl)ccc1N1CCCCC1 | -6 | 40 | 38 | 1 | . | 59*
CCCC(=O)N(CCN(C(=O)CCC)c1ccccc1)c1ccccc1 | ? | 79* | -18 | 0 | 20 | 10
CC(O)(c1ccc(F)c(F)c1)c1nc(-c2ccc(F)c(Cl)c2)cs1 (stereo unspecified) | . | . | . | . | -8 | .
O=C(NC(=S)Nc1ccc(F)c(Cl)c1)C1CC1 | 11 | -1 | 4 | -1 | 6 | -16
CC1=C(C(=O)N2CCc3ccccc32)C2(CCC(C)CC2)OC1=O (stereo unspecified) | -16 | -4 | -4 | 0 | . | 60*
CCOc1cc(/C=N/NC(N)=S)cc(Br)c1OCc1ccccc1C | -26 | 12 | 45 | 2 | -8 | 79*
O=[N+]([O-])c1cccnc1N1CCC(c2cc(-c3cccc(C(F)(F)F)c3)n[nH]2)CC1 | 1 | 30 | 123* | -1 | 13 | 52
O=C(CSc1nnc(COc2ccc(Cl)cc2)o1)Nc1nccs1 | . | . | . | . | -3 | .
O=C(Cc1ccccc1)NNS(=O)(=O)c1ccc(F)cc1 | 2 | -1 | -10 | 0 | 34 | -25
COc1ccc(CNCCC2(C(C)C)CCOC(C)(C)C2)cc1 (stereo unspecified) | 11 | -2 | -8 | 0 | -6 | 27
Cc1nn(-c2ccccc2)c(C)c1/C=N/NC(=O)c1cc(-c2ccc(Br)s2)[nH]n1 | 51 | 31 | 76* | -1 | . | 5
CC(=O)c1ccc(N2CCN(c3ccccc3O)CC2)c([N+](=O)[O-])c1 | 19 | 0 | 6 | -1 | . | -12
Cc1ccc(C)c(-n2c(-c3ccc(Br)cc3)csc2=NC(=O)c2ccccc2F)c1 | . | 12 | 3 | 0 | . | 64*
COc1cccc(-c2cc3nc(C)c(C)c(N4CCN(C(=O)c5ccoc5)CC4)n3n2)c1 | . | . | . | . | 23 | .
C[C@@H]1CN([C@@H](C)CO)C(=O)CCCn2nncc2CO[C@@H]1CN(C)S(=O)(=O)c1cccs1 | . | . | . | . | 6 | .
O=C(NC12CC3CC(CC(C3)C1)C2)c1ccc(COc2ccc(Cl)cc2[N+](=O)[O-])o1 | . | 5 | 4 | 0 | -9 | .
COc1ccc(/C=N/NC(=O)c2ccc(-c3ccccc3)cc2)cc1O | 83* | . | -5 | 0 | . | -18
O=C(O)c1ccc(CN2C(=O)CSC2=S)cc1 | 98* | -5 | 23 | 1 | 2 | 7
CCOc1ccc(-n2c(-c3ccc(OC)cc3)c[n+]3c2CCCCC3)cc1 | 110* | 97* | 34 | -1 | -7 | 53
CC1S/C(=N\N=C\c2cccc([N+](=O)[O-])c2)N(C(C)(C)C)C1=O (stereo unspecified) | -6 | 11 | 81* | 1 | 7 | 8
O=C(Nc1nnc(-c2ccc3c(c2)CCCC3)o1)c1c(F)cccc1F | ? | -2 | 22 | 0 | 4 | -3
CCN(c1ccccc1)S(=O)(=O)c1ccc(Cl)c(NC(=O)COC(=O)c2cc(O)c3ccccc3c2O)c1 | 1 | 79* | 103* | 0 | . | 6
SMILES | Calb FLC | Beta apoptosis | CSC inhib | Bfl-1 A1 inh | H9c2 TAG inh | T cruzi repl
O=C(Nc1cccc(-c2csc(Nc3ccc(Cl)cc3)n2)c1)c1ccccc1 | 0 | 27 | 8 | 1 | 42 | 30
O=C(CC1SC(=Nc2ccc(OC(F)F)cc2)N(CCC2=CCCCC2)C1=O)Nc1ccccc1F (stereo unspecified) | -5 | . | . | 0 | . | ?
CCc1cccc(N=c2c([N+](=O)[O-])nn(-c3ccc4c(c3)OCCO4)n2O)c1 | 3 | 1 | 14 | 0 | -10 | 70*
CCC(C)NCCOCCOc1ccc(F)cc1 (stereo unspecified) | 4 | -8 | 5 | 1 | 5 | 55*
COc1ccc(C(=O)NCCCNc2nc3cc(C)cc(C)c3cc2C#N)cc1 | . | . | . | . | -2 | .
O=C(O)C1CCCCN1C(=O)c1ccc(S(=O)(=O)N2CCCC2)cc1 (stereo unspecified) | . | . | . | . | 4 | .
Cc1cccc(NC(=O)Cn2c(/C=C/c3ccccc3)nc3ccccc32)c1 | -7 | 80* | 14 | 0 | . | 17
O=C(NCC(c1ccco1)N1CCCC1)c1ccccc1Sc1ccc(C(F)(F)F)cc1[N+](=O)[O-] (stereo unspecified) | -8 | 0 | -2 | 0 | 8 | 56*
Cn1c(CNC(=O)CNC(=O)c2ccc(F)cc2)cc(=O)n(C)c1=O | -32 | -2 | 10 | 0 | . | -44
CCOc1ccc(NC(=O)COc2ccccc2C(=O)NCc2ccccc2)cc1 | . | 11 | 11 | 2 | 11 | .
Cc1cc(C)c(C)c(S(=O)(=O)N2CCN(c3ncnc4ccccc34)CC2)c1C | . | 104* | 34 | -1 | -27 | .
CC(C)N(C(=O)c1ccc(Cc2cn(C)c3ccccc23)nc1)C(C)C | . | . | . | . | -9 | .
COc1ccc(-n2ncc3c2CC(C)(C)CC3NC(=O)c2cnc(C)cn2)cc1 (stereo unspecified) | 1 | 0 | -10 | 0 | . | -10
Cc1cccc(Nc2nc(-c3ccc(O)cc3O)cs2)n1 | 4 | -1 | 97* | -1 | . | -15
CNC(=O)c1ccsc1NC(=O)c1ccc(S(=O)(=O)N2CCCc3ccccc32)cc1 | -1 | 13 | 25 | 0 | 141 | 57*
COc1ccccc1NC(=O)c1cc2c(cc1Cl)N1CCCCCC1=NS2(=O)=O | . | 6 | -7 | 0 | 7 | .
Cc1ccc(S(=O)(=O)N2CCC(=O)N(CCOC(=O)NCc3ccccc3)CC2)cc1 | . | -7 | 14 | 1 | . | .
COc1ccc(CN2CCCC(CNC(=O)c3ccc(F)cc3)C2)c(C)c1C (stereo unspecified) | -22 | -5 | -2 | 0 | -3 | 71*
CCOc1ccc(S(=O)(=O)N(CC)CC(=O)NCc2ccncc2)cc1C | -5 | -6 | -5 | 1 | . | 11
CCOc1ccc(N=c2cc(-c3ccc(OC)cc3)oc3ccccc23)cc1 | -1 | 20 | 3 | 1 | . | 57*
Cc1cc2nc(-c3ccc(SCc4ccc(C#N)cc4)nc3)[nH]c2cc1C | -4 | 9 | 16 | 0 | . | 56*
CC/C(=C/c1ccccc1)c1cccc2[nH]c3c(OC)cccc3c12 | 5 | 45 | 131* | 0 | -28 | 17
COc1cccc(/C=N/Nc2nnc3c(n2)[nH]c2ccccc23)c1OC | -2 | 19 | -8 | -1 | -7 | 5
O=C1Nc2ccc(Br)cc2C12NNc1ccccc1O2 (stereo unspecified) | 23 | -2 | 83* | 0 | -78 | 8
COc1ccc(-n2c(=S)[nH]c3cc(C(=O)Nc4ccccc4OC)ccc3c2=O)cc1 | -5 | 77* | -12 | 0 | . | -19

Bioassay records: PubChem BioAssay, several laboratories
